Source: PMC8462008 (Bioorganic & medicinal chemistry, 2021)
Entries after “also recorded” stand apart in the source; their conditions may differ.

Experiments:
IRF3 [1] = assay: IRF3 luciferase reporter assay in RSV-infected A549 cells; format: cell-based, human; settings: 10 μM
Outline: (§1)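 A549 cells transfected in triplicate (FuGene 6) with luciferase plasmids carrying NF-κB binding sites (NF-κB-Luc) or the IRF-3 site (PRDIII-I-Luc, IRF-3-Luc). At 20 h post-transfection, cells were infected with RSV long strain, either MOI 1 with 2 h adsorption then virus removed and 10 μM test compound for 15 h, or MOI 5 with 4 h treatment. Cells were lysed for luciferase. Run at least twice; means ± SE.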

NF-κB [2] = assay: NF-κB luciferase reporter assay in RSV-infected A549 cells; format: cell-based, human; settings: 10 μM
Outline: as §1

[3] = system: RSV-induced cytokines/chemokines; assay: RSV-induced cytokine/chemokine induction in SAECs; format: cell-based, human; settings: 10 μM, 4 h posttreatment, RSV MOI 5, SAECs supernatant
Outline: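 Primary human small airway epithelial cells from normal distal lung were infected with RSV long strain at MOI 5. Virus was removed at 2 h and cells were treated with 10 μM test compound. Supernatants were collected at 4 h post-treatment and assayed with a multiplex human cytokine/chemokine bead kit (Bio-Plex) per kit instructions. Run at least twice; means ± SE.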

RSV = RSV genome copies in infected A549 cells by RT-qPCR; format: cell-based, respiratory syncytial virus (RSV long strain); settings: 10 μM, RSV MOI 1, A549
Outline: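 RSV long strain was grown in HEp-2 cells at 37 °C and purified on a sucrose gradient. A549 cells were infected at MOI 1, then treated with 10 μM test compound for 6, 15 or 24 h. Intracellular RSV genome copies were quantified by RT-qPCR at each time point after treatment.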

[4] = system: RSV viral proteins (P, M, N, F); assay: RSV viral protein expression in A549 cells by western blot; format: cell-based, respiratory syncytial virus (RSV long strain); settings: 10 μM; for RSV protein expression: 4 h, RSV MOI 5, A549, versus control cells; for expression of viral P, M, N and F proteins: 15 h posttreatment, RSV MOI 1, A549
Outline: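 A549 cells were infected with RSV long strain, either MOI 1 then 10 μM test compound for 15 h, or MOI 5 then 10 μM for 4 h. Total lysates were resolved by SDS-PAGE and transferred to PVDF. Membranes were blocked in 5% milk/TBS-Tween 20 and probed with biotin-conjugated polyclonal goat anti-RSV or anti-F antibody; β-actin was the loading control.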

IRF3 [5] = assay: RSV-induced IRF3 phosphorylation and nuclear translocation in A549 cells; format: cell-based, human; settings: 10 μM; for IRF-3 total protein level in the cell: cell lysates at 4 h or 15 h of infection
Outline: (§2)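 A549 cells, mock or RSV-infected, were treated with 10 μM test compound, either MOI 5 for 4 h or MOI 1 for 15 h. Nuclear extracts were blotted for IRF-3, phospho-IRF3 Ser396, p65, and phospho-p65 Ser276 and Ser536. Total IRF-3 and p65 were measured in whole-cell lysates at 4 h and 15 h. Blots used SDS-PAGE, PVDF and 5% milk block; β-actin was the loading control.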

p65 = assay: RSV-induced p65 phosphorylation and nuclear translocation in A549 cells; format: cell-based, human; settings: 10 μM; for p65 total protein level in the cell: cell lysates at 4 h or 15 h of infection
Outline: as §2

IRF-3 = assay: Poly I:C-activated IRF-3 luciferase reporter in HEK-293 cells; format: cell-based, human; settings: 4 h post-treatment
Outline: (§3)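 HEK-293 cells were transiently transfected with IRF-3 (Poly I:C line) or NF-κB (Poly I:C and TNF-α lines) luciferase reporter plasmids. At 15 h post-transfection, cells were stimulated by transfection with Poly I:C or by 10 ng/ml TNF-α and treated with test compound. Luciferase activity was read at 4 h post-treatment. Run at least twice; means ± SE.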

NF-κB [6] = assay: Poly I:C-induced NF-κB luciferase reporter in HEK-293 cells; format: cell-based, human; settings: 4 h post-treatment
Outline: as §3

NF-κB [7] = assay: TNF-α-induced NF-κB luciferase reporter in HEK-293 cells; format: cell-based, human; settings: 10 ng/ml TNF-α, 4 h post-treatment
Outline: as §3

A549 cells = assay: LDH release cytotoxicity assay; format: cell-based, human; settings: 10 μM, 15 h
Outline: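 A549 cells were seeded at 1.5 × 10^4 cells/well for 24 h. The whole medium was then replaced with fresh medium containing 10 μM test compound and 2% FBS; DMSO served as vehicle control. At 15 h, cells were harvested for luminescent LDH-release assay (LDH-Glo kit). Three biological replicates.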

[8] = 4 h posttreatment, RSV MOI 5, A549
[9] = 15 h posttreatment, RSV MOI 1, A549
[10] = 4 h posttreatment, RSV MOI 5, nuclear extracts
[11] = 15 h posttreatment, RSV MOI 1, nuclear extracts

Compound: CCCNc1ccc(NC(=O)c2cc(Cl)ccc2O)c(Cl)c1 [Compound 11]
- RSV-induced IRF3 activation (luciferase reporter) (IRF3 [1]; [8]): significantly inhibited
- RSV-induced IRF3 activation (luciferase reporter) (IRF3 [1]; [9]): dramatically suppressed
- RSV-induced NF-κB activation (luciferase reporter) (NF-κB [2]; [8]): significantly inhibited
- RSV-induced NF-κB activation (luciferase reporter) (NF-κB [2]; [9]): dramatically suppressed
- RSV-induced MIP-1β [3]: capable to inhibit

Compound: CC(C)Nc1ccc(NC(=O)c2cc(Cl)ccc2O)c(Cl)c1 [Compound 12]
- RSV-induced IRF3 activation (luciferase reporter) (IRF3 [1]; [8]): significantly inhibited
- RSV-induced IRF3 activation (luciferase reporter) (IRF3 [1]; [9]): dramatically suppressed
- RSV-induced NF-κB activation (luciferase reporter) (NF-κB [2]; [8]): significantly inhibited
- RSV-induced NF-κB activation (luciferase reporter) (NF-κB [2]; [9]): dramatically suppressed
- RSV-induced IL-6 [3]: no suppression
- RSV-induced MIP-1α [3]: no suppression
- RSV-induced TNF-α [3]: no suppression

Compound: CC1(Nc2ccc(NC(=O)c3cc(Cl)ccc3O)c(Cl)c2)CCCCC1 [Compound 15, 5-Chloro-N-(2-chloro-4-((1-methylcyclohexyl)amino)phenyl)-2-hydroxybenzamide]
- RSV-induced IRF3 activation (luciferase reporter) (IRF3 [1]; [8]): significantly inhibited
- RSV-induced IRF3 activation (luciferase reporter) (IRF3 [1]; [9]): suppressed
- RSV-induced NF-κB activation (luciferase reporter) (NF-κB [2]; [8]): significantly inhibited
- RSV-induced NF-κB activation (luciferase reporter) (NF-κB [2]; [9]): no effect; also recorded: failed to inhibit
- viral genome copies (RSV; 15 h posttreatment): significantly decreased
- viral genome copies (RSV; 24 h posttreatment): significantly decreased
- RSV-induced IL-6 [3]: could inhibit
- RSV-induced MIP-1β [3]: capable to inhibit
- RSV-induced TNF-α [3]: able to inhibit
- RSV-induced cytokines/chemokines (all tested immune mediators) [3]: inhibited the induction of all tested immune mediators
- RSV protein expression [4]: comparable
- expression of viral P, M, N and F proteins [4]: decreased
- nuclear translocation of IRF3 (IRF3 [5]; 4 h posttreatment, RSV MOI 5): significantly decreased
- RSV-induced IRF3 phosphorylation at Ser396 (IRF3 [5]; [10]): significantly decreased
- nuclear translocation of IRF3 (IRF3 [5]; 15 h posttreatment, RSV MOI 1): significantly decreased
- RSV-induced IRF3 phosphorylation at Ser396 (IRF3 [5]; [11]): significantly decreased
- IRF-3 total protein level in the cell (IRF3 [5]): undetectable or minimal impact
- RSV-induced p65 Ser276 phosphorylation (p65; 4 h posttreatment, RSV MOI 5): not affected
- RSV-induced p65 Ser536 phosphorylation (p65; 4 h posttreatment, RSV MOI 5): suppressed
- nuclear translocation of p65 (p65; 4 h posttreatment, RSV MOI 5): suppressed
- RSV-induced p65 Ser276 phosphorylation (p65; 15 h posttreatment, RSV MOI 1): no effect
- RSV-induced p65 Ser536 phosphorylation (p65; 15 h posttreatment, RSV MOI 1): impaired
- nuclear translocation of p65 (p65; 15 h posttreatment, RSV MOI 1): decreased
- p65 total protein level in the cell (p65): undetectable or minimal impact
- Poly I:C-activated IRF-3 (luciferase reporter) (IRF-3): suppressed
- Poly I:C-induced NF-κB activation (luciferase reporter) (NF-κB [6]): only impacted by compound 22, not 15
- TNF-α-activated NF-κB (luciferase reporter) (NF-κB [7]): not impacted

Compound: O=C(Nc1ccc(NCc2cccnc2)cc1Cl)c1cc(Cl)ccc1O [Compound 19, 5-Chloro-N-(2-chloro-4-((pyridin-3-ylmethyl)amino)phenyl)-2-hydroxybenzamide]
- RSV-induced IRF3 activation (luciferase reporter) (IRF3 [1]; [8]): no suppression
- RSV-induced IRF3 activation (luciferase reporter) (IRF3 [1]; [9]): no effect
- RSV-induced NF-κB activation (luciferase reporter) (NF-κB [2]; [8]): no suppression
- RSV-induced NF-κB activation (luciferase reporter) (NF-κB [2]; [9]): no effect
- RSV-induced cytokines/chemokines (all tested immune mediators) [3]: did not show any inhibitory effect

Compound: O=C(Nc1ccc(NCc2ccco2)cc1Cl)c1cc(Cl)ccc1O [Compound 22, 5-Chloro-N-(2-chloro-4-((furan-2-ylmethyl)amino)phenyl)-2-hydroxybenzamide]
- RSV-induced IRF3 activation (luciferase reporter) (IRF3 [1]; [8]): significantly inhibited
- RSV-induced IRF3 activation (luciferase reporter) (IRF3 [1]; [9]): dramatically suppressed
- RSV-induced NF-κB activation (luciferase reporter) (NF-κB [2]; [8]): significantly inhibited
- RSV-induced NF-κB activation (luciferase reporter) (NF-κB [2]; [9]): dramatically suppressed
- viral genome copies (RSV; 15 h posttreatment): significantly decreased
- viral genome copies (RSV; 24 h posttreatment): significantly decreased
- RSV-induced IL-6 [3]: no suppression; also recorded: enhanced
- RSV-induced MIP-1α [3]: no suppression
- RSV-induced TNF-α [3]: no suppression
- RSV protein expression [4]: comparable
- expression of viral P, M, N and F proteins [4]: decreased
- nuclear translocation of IRF3 (IRF3 [5]; 4 h posttreatment, RSV MOI 5): significantly decreased
- RSV-induced IRF3 phosphorylation at Ser396 (IRF3 [5]; [10]): significantly decreased
- nuclear translocation of IRF3 (IRF3 [5]; 15 h posttreatment, RSV MOI 1): significantly decreased
- RSV-induced IRF3 phosphorylation at Ser396 (IRF3 [5]; [11]): significantly decreased
- IRF-3 total protein level in the cell (IRF3 [5]): undetectable or minimal impact
- RSV-induced p65 Ser276 phosphorylation (p65; 4 h posttreatment, RSV MOI 5): not affected
- RSV-induced p65 Ser536 phosphorylation (p65; 4 h posttreatment, RSV MOI 5): suppressed
- nuclear translocation of p65 (p65; 4 h posttreatment, RSV MOI 5): suppressed
- RSV-induced p65 Ser276 phosphorylation (p65; 15 h posttreatment, RSV MOI 1): robustly suppressed
- RSV-induced p65 Ser536 phosphorylation (p65; 15 h posttreatment, RSV MOI 1): robustly suppressed
- nuclear translocation of p65 (p65; 15 h posttreatment, RSV MOI 1): robustly suppressed
- p65 total protein level in the cell (p65): undetectable or minimal impact
- Poly I:C-activated IRF-3 (luciferase reporter) (IRF-3): suppressed
- Poly I:C-induced NF-κB activation (luciferase reporter) (NF-κB [6]): impacted

Compound: CCCN(CCC)c1ccc(NC(=O)c2cc(Cl)ccc2O)c(Cl)c1 [Compound 26]
- RSV-induced IRF3 activation (luciferase reporter) (IRF3 [1]; [8]): significantly inhibited
- RSV-induced IRF3 activation (luciferase reporter) (IRF3 [1]; [9]): dramatically suppressed
- RSV-induced NF-κB activation (luciferase reporter) (NF-κB [2]; [8]): significantly inhibited
- RSV-induced NF-κB activation (luciferase reporter) (NF-κB [2]; [9]): dramatically suppressed
- RSV-induced TNF-α [3]: able to inhibit

Compound: O=C(Nc1ccc(N2CCOCC2)cc1Cl)c1cc(Cl)ccc1O [Compound 28, 5-Chloro-N-(2-chloro-4-morpholinophenyl)-2-hydroxybenzamide]
- RSV-induced IRF3 activation (luciferase reporter) (IRF3 [1]; [8]): significantly inhibited
- RSV-induced IRF3 activation (luciferase reporter) (IRF3 [1]; [9]): dramatically suppressed
- RSV-induced NF-κB activation (luciferase reporter) (NF-κB [2]; [8]): significantly inhibited
- RSV-induced NF-κB activation (luciferase reporter) (NF-κB [2]; [9]): dramatically suppressed
- RSV-induced IL-6 [3]: no suppression
- RSV-induced MIP-1α [3]: no suppression
- RSV-induced TNF-α [3]: no suppression

Compound: CS(=O)(=O)CCCn1c(Cn2c(=O)n(CC(F)(F)F)c3ccncc32)cc2cc(Cl)ccc21 [JNJ-53718678, reference compound]
- viral genome copies (RSV; 15 h posttreatment): did not affect
- viral genome copies (RSV; 24 h posttreatment): slightly decreased

Compound: O=C(Nc1ccc([N+](=O)[O-])cc1Cl)c1cc(Cl)ccc1O [Niclosamide]
- cell death (A549 cells): about 24%
